Data taken from ChEMBL document CHEMBL1123033, “Synthesis and antiherpes simplex virus activity of 9-[(1,3-dihydroxy-2-propylthio)methyl]guanine” (1985).
pIC50: −log10 of the molar value. Calls of active or inactive are those of the source. The calls are words filed in the database; no cut-off is given here.

How the values were obtained:
Mus musculus [1] = experiment: Effect of subcutaneous dose at 10 mg/kg on HSV-2 induced mortality in mice; type: functional
Method in brief: (§1)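 Female Swiss-Webster mice (~20 g) infected intraperitoneally with 5 × 10^4 PFU HSV-2 strain G (~10 LD50), then dosed subcutaneously once daily (24-h intervals) for 4 days starting 24 h post-infection, with a saline group run alongside. Read-out is survivors/total (15–16 mice per group) with percent survivors; probability by Fisher exact test.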

Mus musculus [2] = experiment: Effect of subcutaneous dose at 3 mg/kg on HSV-2 induced mortality in mice; 4/16; type: functional; method in brief: as §1
Human betaherpesvirus 5 = experiment: In vitro antiviral and anticellular activity was evaluated against human cytomegalovirus (HCMV AD 169) in […].; type: functional; details: read-out: ID50 (the source's name)
Method in brief: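 Plaque reduction assay in MRC-5 cells infected with HCMV and treated with the nucleoside analogue. ID50 is the dose cutting plaque numbers by 50% versus untreated controls.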

Mus musculus [3] = experiment: (§2) Mean survival time of HSV-2 induced mortality in mice was determined when the 10 mg/Kg of compound was administered subcutaneously; type: functional
Method in brief: (§3)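 Mice (female Swiss-Webster, ~20 g) challenged intraperitoneally with 5 × 10^4 PFU HSV-2 strain G (~10 LD50); subcutaneous dosing once daily for 4 days, first dose 24 h after infection, with a saline group run alongside. Mean survival time in days ± standard deviation; probability by Mann-Whitney u-test.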

Vero = experiment: In vitro antiviral and anticellular activity was evaluated against vero cells in tissue culture; type: functional; details: Chlorocebus sabaeus, read-out: ID50 (the source's name)
Method in brief: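 Anticellular activity measured by cell proliferation assay in uninfected Vero cells.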

Human alphaherpesvirus 2 [4] = experiment: In vitro antiviral and anticellular activity was evaluated against herpes simplex virus HSV-2 (G strain) in vero cells.; type: functional; details: Human alphaherpesvirus 2, Vero; read-out: ID50 (the source's name)
Method in brief: (§4)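 Plaque reduction assay in Vero cells infected with HSV; cells exposed to the nucleoside analogue. ID50 is the dose giving a 50% drop in plaque count relative to untreated controls.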

Mus musculus [5] = experiment: Effect of subcutaneous dose at 10 mg/kg on HSV-2 induced mortality in mice; 7/16; type: functional; method in brief: as §1
Mus musculus [6] = experiment: Effect of subcutaneous dose at 3 mg/kg on HSV-2 induced mortality in mice; type: functional; method in brief: as §1
Human alphaherpesvirus 1 = experiment: In vitro antiviral and anticellular activity was evaluated against herpes simplex virus HSV-1 (F strain) in vero cells tissue culture; type: functional; details: Human alphaherpesvirus 1, Vero; read-out: ID50 (the source's name); method in brief: as §4
Mus musculus [7] = experiment: Effect of subcutaneous dose at 30 mg/kg on HSV-2 induced mortality in mice; 12/16; type: functional; method in brief: as §1
Mus musculus [8] = experiment: Effect of subcutaneous dose at 30 mg/kg on HSV-2 induced mortality in mice(value in parentheses denotes probability; type: functional; method in brief: as §1
Mus musculus [9] = experiment: Mean survival time of HSV-2 induced mortality in mice was determined when the 3 mg/Kg of compound was administered subcutaneously; NS means not significant; type: functional, organism-based; method in brief: as §3
Mus musculus [10] = experiment: as §2; type: functional, organism-based; method in brief: as §3
Mus musculus [11] = experiment: Mean survival time of HSV-2 induced mortality in mice was determined when the 30 mg/Kg of compound was administered subcutaneously; NS means not significant; type: functional, organism-based; method in brief: as §3
Mus musculus [12] = experiment: Effect of subcutaneous dose at 30 mg/kg on HSV-2 induced mortality in mice; type: functional; method in brief: as §1
Mus musculus [13] = experiment: Effect of subcutaneous dose at 10 mg/kg on HSV-2 induced mortality in mice; 1/16; type: functional; method in brief: as §1
Mus musculus [14] = experiment: Effect of subcutaneous dose at 30 mg/kg on HSV-2 induced mortality in mice; 2/16; type: functional; method in brief: as §1
Mus musculus [15] = experiment: Effect of subcutaneous dose at 100 mg/kg on HSV-2 induced mortality in mice; 8/15; type: functional; method in brief: as §1
Human alphaherpesvirus 2 [16] = experiment: In vitro antiviral and anticellular activity was evaluated against herpes simplex virus HSV-2 (G strain) in vero (HSV-2 G ) cells.; type: functional; details: Human alphaherpesvirus 2, Vero; read-out: ID50 (the source's name); method in brief: as §4

Row | SMILES | Mean survival time (Mus musculus [1]) [days] | pIC50 (Human betaherpesvirus 5) | pIC50 (Vero) | pIC50 (Human alphaherpesvirus 2 [4]) | pIC50 (Human alphaherpesvirus 1) | also measured
1 | Nc1nc2c(ncn2COC(CO)CO)c(=O)[nH]1 [GANCICLOVIR] | 12.4 | 5.22 | 3.30 | 5.89 | 6.52 | Survivors (Mus musculus [2]): 4; Mean survival time (Mus musculus [3]): <0.001; Survivors (Mus musculus [5]): 7; Mean survival time (Mus musculus [6]): 11.2 days; Survivors (Mus musculus [7]): 12; Mean survival time (Mus musculus [8]): 13.8 days; Mean survival time (Mus musculus [9]): inactive
2 | Nc1nc(O)c2ncn(CSC(CO)CO)c2n1 | 9.7 | 4.10 | 3.05 |  | 6.05 | Mean survival time (Mus musculus [10]): inactive; Mean survival time (Mus musculus [11]): inactive; Mean survival time (Mus musculus [12]): 9.4 days; Survivors (Mus musculus [13]): 1; Survivors (Mus musculus [14]): 2; Survivors (Mus musculus [15]): 8; pIC50 (Human alphaherpesvirus 2 [16]): 5.10
3 | Nc1nc(O)c2ncn(C[S+]([O-])C(CO)CO)c2n1 (centres undefined) |  |  |  |  | 4.60 | 
4 | Nc1nc(O)c2ncn(CS(=O)(=O)C(CO)CO)c2n1 |  |  |  |  | 4.40 | 
5 | Nc1nc2c(ncn2COCCO)c(=O)[nH]1 [ACYCLOVIR] |  | 4.00 | 2.96 | 5.82 | 6.40 | 
